Legend:
Format in all cases: ADME, organism-based
[1] = Unbound drug concentration in beta lactamase-negative Haemophilus influenzae pharmacokinetic simulation model dosed as amoxicillin-clavulanic acid at simulated human serum concentration of 2000/125 mg, po bid after 4 hrs
Procedure, shortened: (§1)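 Two-compartment hollow-fibre dynamic model at 37°C, Haemophilus test medium; total or free serum profiles of oral bid regimens simulated over 48 h by computer-controlled peristaltic dilution. […] Parameters from noncompartmental analysis: Cmax/Tmax observed, AUC0-24 by linear-log trapezoidal rule. Triplicate.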

[2] = Drug concentration in beta lactamase-positive Haemophilus influenzae pharmacokinetic simulation model dosed as amoxicillin-clavulanic acid at simulated human serum concentration of 2000/125 mg, po bid after 12 hrs; details: in vivo
[3] = Unbound drug concentration in beta lactamase-negative Haemophilus influenzae pharmacokinetic simulation model dosed as amoxicillin-clavulanic acid at simulated human serum concentration of 2000/125 mg, po bid after 3 hrs; procedure, shortened: as §1
[4] = Unbound drug concentration in beta lactamase-negative Haemophilus influenzae pharmacokinetic simulation model dosed as amoxicillin-clavulanic acid at simulated human serum concentration of 2000/125 mg, po bid after 12 hrs; procedure, shortened: as §1
[5] = Unbound drug concentration in beta lactamase-positive Haemophilus influenzae pharmacokinetic simulation model dosed as amoxicillin-clavulanic acid at simulated human serum concentration of 2000/125 mg, po bid after 1 hr; procedure, shortened: as §1
[6] = Drug concentration in beta lactamase-positive Haemophilus influenzae pharmacokinetic simulation model dosed as amoxicillin-clavulanic acid at simulated human serum concentration of 2000/125 mg, po bid after 6 hrs; details: in vivo
[7] = Unbound drug concentration in beta lactamase-positive Haemophilus influenzae pharmacokinetic simulation model dosed as amoxicillin-clavulanic acid at simulated human serum concentration of 2000/125 mg, po bid after 1.5 hr; procedure, shortened: as §1
[8] = Unbound drug concentration in beta lactamase-negative Haemophilus influenzae pharmacokinetic simulation model dosed as amoxicillin-clavulanic acid at simulated human serum concentration of 2000/125 mg, po bid after 1.5 hr; procedure, shortened: as §1
[9] = fTmax in beta lactamase-negative Haemophilus influenzae pharmacokinetic simulation model dosed as amoxicillin-clavulanic acid at simulated human serum concentration of 2000/125 mg, po bid after 48 hrs; details: read-out: fTmax; procedure, shortened: as §1
[10] = fCmax in beta lactamase-positive Haemophilus influenzae pharmacokinetic simulation model dosed as amoxicillin-clavulanic acid at simulated human serum concentration of 2000/125 mg, po bid after 48 hrs; details: in vivo; procedure, shortened: as §1
[11] = fAUC (0 to 24 hrs) in beta lactamase-positive Haemophilus influenzae pharmacokinetic simulation model dosed as amoxicillin-clavulanic acid at simulated human serum concentration of 2000/125 mg, po bid after 48 hrs; details: in vivo; procedure, shortened: as §1
[12] = Unbound drug concentration in beta lactamase-negative Haemophilus influenzae pharmacokinetic simulation model dosed as amoxicillin-clavulanic acid at simulated human serum concentration of 2000/125 mg, po bid after 6 hrs; procedure, shortened: as §1
[13] = Unbound drug concentration in beta lactamase-positive Haemophilus influenzae pharmacokinetic simulation model dosed as amoxicillin-clavulanic acid at simulated human serum concentration of 2000/125 mg, po bid after 10 hrs; details: in vivo; procedure, shortened: as §1
[14] = Unbound drug concentration in beta lactamase-positive Haemophilus influenzae pharmacokinetic simulation model dosed as amoxicillin-clavulanic acid at simulated human serum concentration of 2000/125 mg, po bid after 4 hrs; procedure, shortened: as §1
[15] = Cmax in beta lactamase-positive Haemophilus influenzae pharmacokinetic simulation model dosed as amoxicillin-clavulanic acid at simulated human serum concentration of 2000/125 mg, po bid after 48 hrs
[16] = Unbound drug concentration in beta lactamase-negative Haemophilus influenzae pharmacokinetic simulation model dosed as amoxicillin-clavulanic acid at simulated human serum concentration of 2000/125 mg, po bid after 8 hrs; procedure, shortened: as §1
[17] = Protein binding in beta lactamase-negative Haemophilus influenzae pharmacokinetic simulation model dosed as amoxicillin-clavulanic acid at simulated human serum concentration of 2000/125 mg, po bid after 48 hrs; details: read-out: PB (converted)
[18] = Unbound drug concentration in beta lactamase-negative Haemophilus influenzae pharmacokinetic simulation model dosed as amoxicillin-clavulanic acid at simulated human serum concentration of 2000/125 mg, po bid after 10 hrs; procedure, shortened: as §1
[19] = Drug concentration in beta lactamase-negative Haemophilus influenzae pharmacokinetic simulation model dosed as amoxicillin-clavulanic acid at simulated human serum concentration of 2000/125 mg, po bid after 1 hr
[20] = Drug concentration in beta lactamase-positive Haemophilus influenzae pharmacokinetic simulation model dosed as amoxicillin-clavulanic acid at simulated human serum concentration of 2000/125 mg, po bid after 10 hrs
[21] = Half life in beta lactamase-negative Haemophilus influenzae pharmacokinetic simulation model dosed as amoxicillin-clavulanic acid at simulated human serum concentration of 2000/125 mg, po bid after 48 hrs
[22] = Drug concentration in beta lactamase-negative Haemophilus influenzae pharmacokinetic simulation model dosed as amoxicillin-clavulanic acid at simulated human serum concentration of 2000/125 mg, po bid after 10 hrs; details: in vivo
[23] = Tmax in beta lactamase-negative Haemophilus influenzae pharmacokinetic simulation model dosed as amoxicillin-clavulanic acid at simulated human serum concentration of 2000/125 mg, po bid after 48 hrs; procedure, shortened: as §1
[24] = fCmax in beta lactamase-negative Haemophilus influenzae pharmacokinetic simulation model dosed as amoxicillin-clavulanic acid at simulated human serum concentration of 2000/125 mg, po bid after 48 hrs; details: in vivo; procedure, shortened: as §1
[25] = Unbound drug concentration in beta lactamase-negative Haemophilus influenzae pharmacokinetic simulation model dosed as amoxicillin-clavulanic acid at simulated human serum concentration of 2000/125 mg, po bid after 1 hr; procedure, shortened: as §1
[26] = Unbound drug concentration in beta lactamase-negative Haemophilus influenzae pharmacokinetic simulation model dosed as amoxicillin-clavulanic acid at simulated human serum concentration of 2000/125 mg, po bid after 2 hrs; procedure, shortened: as §1
[27] = Unbound drug concentration in beta lactamase-positive Haemophilus influenzae pharmacokinetic simulation model dosed as amoxicillin-clavulanic acid at simulated human serum concentration of 2000/125 mg, po bid after 2 hrs; details: in vivo; procedure, shortened: as §1
[28] = Drug concentration in beta lactamase-positive Haemophilus influenzae pharmacokinetic simulation model dosed as amoxicillin-clavulanic acid at simulated human serum concentration of 2000/125 mg, po bid after 3 hrs; details: in vivo
[29] = Drug concentration in beta lactamase-negative Haemophilus influenzae pharmacokinetic simulation model dosed as amoxicillin-clavulanic acid at simulated human serum concentration of 2000/125 mg, po bid after 2 hrs; details: in vivo
[30] = Unbound drug concentration in beta lactamase-positive Haemophilus influenzae pharmacokinetic simulation model dosed as amoxicillin-clavulanic acid at simulated human serum concentration of 2000/125 mg, po bid after 8 hrs; details: in vivo; procedure, shortened: as §1
[31] = Cmax in beta lactamase-negative Haemophilus influenzae pharmacokinetic simulation model dosed as amoxicillin-clavulanic acid at simulated human serum concentration of 2000/125 mg, po bid after 48 hrs
[32] = Drug concentration in beta lactamase-positive Haemophilus influenzae pharmacokinetic simulation model dosed as amoxicillin-clavulanic acid at simulated human serum concentration of 2000/125 mg, po bid after 4 hrs; details: in vivo
[33] = Drug concentration in beta lactamase-negative Haemophilus influenzae pharmacokinetic simulation model dosed as amoxicillin-clavulanic acid at simulated human serum concentration of 2000/125 mg, po bid after 3 hrs; details: in vivo
[34] = fAUC (0 to 24 hrs) in beta lactamase-negative Haemophilus influenzae pharmacokinetic simulation model dosed as amoxicillin-clavulanic acid at simulated human serum concentration of 2000/125 mg, po bid after 48 hrs; details: in vivo; procedure, shortened: as §1
[35] = AUC (0 to 24 hrs) in beta lactamase-negative Haemophilus influenzae pharmacokinetic simulation model dosed as amoxicillin-clavulanic acid at simulated human serum concentration of 2000/125 mg, po bid after 48 hrs
[36] = Unbound drug concentration in beta lactamase-positive Haemophilus influenzae pharmacokinetic simulation model dosed as amoxicillin-clavulanic acid at simulated human serum concentration of 2000/125 mg, po bid after 12 hrs; details: in vivo; procedure, shortened: as §1
[37] = Half life of free unbound fraction in beta lactamase-negative Haemophilus influenzae pharmacokinetic simulation model dosed as amoxicillin-clavulanic acid at simulated human serum concentration of 2000/125 mg, po bid after 48 hrs; details: read-out: ft1/2 (converted)
[38] = AUC (0 to 24 hrs) in beta lactamase-positive Haemophilus influenzae pharmacokinetic simulation model dosed as amoxicillin-clavulanic acid at simulated human serum concentration of 2000/125 mg, po bid after 48 hrs
[39] = Unbound drug concentration in beta lactamase-positive Haemophilus influenzae pharmacokinetic simulation model dosed as amoxicillin-clavulanic acid at simulated human serum concentration of 2000/125 mg, po bid after 6 hrs; details: in vivo; procedure, shortened: as §1
[40] = Drug concentration in beta lactamase-positive Haemophilus influenzae pharmacokinetic simulation model dosed as amoxicillin-clavulanic acid at simulated human serum concentration of 2000/125 mg, po bid after 1 hr; details: in vivo
[41] = Unbound drug concentration in beta lactamase-positive Haemophilus influenzae pharmacokinetic simulation model dosed as amoxicillin-clavulanic acid at simulated human serum concentration of 2000/125 mg, po bid after 3 hrs; details: in vivo; procedure, shortened: as §1

## O=C(O)[C@H]1/C(=C/CO)O[C@@H]2CC(=O)N21 [CLAVULANIC ACID]
[1]
  Drug uptake: 0.2 µg/mL
[2]
  Drug uptake: < 0.03 µg/mL
[3]
  Drug uptake: 0.5 µg/mL
[4]
  Drug uptake: < 0.03 µg/mL
[5]
  Drug uptake: 0.9 µg/mL
[6]
  Drug uptake: 0.1 µg/mL
[7]
  Drug uptake: 1.4 µg/mL
[8]
  Drug uptake: 1.5 µg/mL
[9]
  Tmax: 1.5 h
[10]
  fCmax: 1.4 µg/mL
[11]
  fAUC: 2.8 µg·h/mL
[12]
  Drug uptake: 0.1 µg/mL
[13]
  Drug uptake: < 0.03 µg/mL
[14]
  Drug uptake: 0.1 µg/mL
[15]
  Cmax: 2100 ng/mL
[16]
  Drug uptake: < 0.03 µg/mL
[17]
  fraction unbound at 48 h: 0.75
[18]
  Drug uptake: < 0.03 µg/mL
[19]
  Drug uptake: 1.3 µg/mL
[20]
  Drug uptake: < 0.03 µg/mL
[21]
  half-life: 60 min
[22]
  Drug uptake: < 0.03 µg/mL
[23]
  Tmax: 1.5 h
[24]
  fCmax: 1.5 µg/mL
[25]
  Drug uptake: 0.9 µg/mL
[26]
  Drug uptake: 1 µg/mL
[27]
  Drug uptake: 1 µg/mL
[28]
  Drug uptake: 0.7 µg/mL
[29]
  Drug uptake: 1.4 µg/mL
[30]
  Drug uptake: < 0.03 µg/mL
[31]
  Cmax: 2100 ng/mL
[32]
  Drug uptake: 0.4 µg/mL
[33]
  Drug uptake: 0.7 µg/mL
[34]
  fAUC: 2.9 µg·h/mL
[35]
  AUC at 24 h: 4700 ng·h/mL
[36]
  Drug uptake: < 0.03 µg/mL
[37]
  half-life: 60 min
[38]
  AUC at 24 h: 4500 ng·h/mL
[39]
  Drug uptake: 0.1 µg/mL
[40]
  Drug uptake: 1.2 µg/mL
[41]
  Drug uptake: 0.4 µg/mL

## CC1(C)S[C@@H]2[C@H](NC(=O)[C@H](N)c3ccc(O)cc3)C(=O)N2[C@H]1C(=O)O [AMOXICILLIN]
[1]
  Drug uptake: 8.2 µg/mL
[2]
  Drug uptake: < 0.03 µg/mL
[3]
  Drug uptake: 10.1 µg/mL
[4]
  Drug uptake: 0.3 µg/mL
[5]
  Drug uptake: 9.9 µg/mL
[6]
  Drug uptake: 2.1 µg/mL
[7]
  Drug uptake: 13.3 µg/mL
[8]
  Drug uptake: 13.6 µg/mL
[9]
  Tmax: 1.5 h
[10]
  fCmax: 13.3 µg/mL
[11]
  fAUC: 22.5 µg·h/mL
[12]
  Drug uptake: 5 µg/mL
[13]
  Drug uptake: < 0.03 µg/mL
[14]
  Drug uptake: 0.8 µg/mL
[15]
  Cmax: 17400 ng/mL
[16]
  Drug uptake: 1.7 µg/mL
[18]
  Drug uptake: 0.6 µg/mL
[19]
  Drug uptake: 11.6 µg/mL
[20]
  Drug uptake: < 0.03 µg/mL
[21]
  half-life: 78 min
[22]
  Drug uptake: 0.8 µg/mL
[23]
  Tmax: 1.5 h
[24]
  fCmax: 13.6 µg/mL
[25]
  Drug uptake: 10.4 µg/mL
[26]
  Drug uptake: 11.8 µg/mL
[27]
  Drug uptake: 7.8 µg/mL
[28]
  Drug uptake: 10.5 µg/mL
[29]
  Drug uptake: 15.5 µg/mL
[30]
  Drug uptake: < 0.03 µg/mL
[31]
  Cmax: 17200 ng/mL
[32]
  Drug uptake: 5.5 µg/mL
[34]
  fAUC: 60.7 µg·h/mL
[35]
  AUC at 24 h: 73100 ng·h/mL
[36]
  Drug uptake: < 0.03 µg/mL
[37]
  half-life: 84 min
[38]
  AUC at 24 h: 48700 ng·h/mL
[39]
  Drug uptake: < 0.03 µg/mL
[40]
  Drug uptake: 11.6 µg/mL
[41]
  Drug uptake: 2.9 µg/mL

— ChEMBL document CHEMBL1138533 (Antimicrob Agents Chemother, 2007)
